Measurements published in ChEMBL document CHEMBL4706514, “PSNCBAM-1 analogs: Structural evolutions and allosteric properties at cannabinoid CB1 receptor” (Eur J Med Chem, 2020).
Calls of active or inactive are those of the source. The calls are words filed in the database; no cut-off is given here.

Key:
[1] = molecular target: Cannabinoid receptor 1 (Homo sapiens) (UniProt P21554); test: Positive allosteric modulation of human CB1 receptor expressed in CHO cell membranes assessed as increase in binding [3H]CP55940 to the receptor up to 10 uM after 60 mins by liquid scintillation spectrometric method relative to control; settings: Cell membrane, filed as positive allosteric modulator, dose microM <=10, time 60.0 min
Cannabinoid receptor 1 (Homo sapiens), sequence (P21554 whole entry): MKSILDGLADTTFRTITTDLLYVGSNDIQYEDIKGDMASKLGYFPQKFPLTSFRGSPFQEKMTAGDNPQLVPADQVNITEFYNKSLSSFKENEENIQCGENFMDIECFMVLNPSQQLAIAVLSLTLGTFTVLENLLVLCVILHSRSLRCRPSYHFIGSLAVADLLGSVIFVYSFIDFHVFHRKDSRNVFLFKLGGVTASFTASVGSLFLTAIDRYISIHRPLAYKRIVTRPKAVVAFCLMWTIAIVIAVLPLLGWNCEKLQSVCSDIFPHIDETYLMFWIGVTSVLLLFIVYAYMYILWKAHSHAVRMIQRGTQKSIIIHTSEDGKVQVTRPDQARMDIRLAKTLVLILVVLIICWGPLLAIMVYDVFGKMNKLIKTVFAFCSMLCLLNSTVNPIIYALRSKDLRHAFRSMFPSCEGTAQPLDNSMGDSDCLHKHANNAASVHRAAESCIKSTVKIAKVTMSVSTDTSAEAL
Procedure, shortened: (§1)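 Membranes from CHO cells stably expressing human CB1 (50.0 µg protein/tube) incubated 60 min at 37 °C with [3H]CP55940 0.700 nM and compound 1 nM to 10 µM (from 10.00 mM DMSO stocks; 0.1% DMSO). Ended with ice-cold Tris buffer and vacuum filtration, six washes. Filters oven-dried, then scintillation counted. Six independent experiments in duplicate; one-sample t-test against zero.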

[2] = molecular target: Cannabinoid receptor 1 (Homo sapiens) (UniProt P21554); test: Positive allosteric modulation of human CB1 receptor expressed in CHO cell membranes assessed as increase in binding [3H]CP55940 to the receptor after 60 mins by liquid scintillation spectrometric method; settings: Cell membrane, filed as positive allosteric modulator, dose 1-10000 nM; procedure, shortened: as §1
[3] = molecular target: Cannabinoid receptor 1 (Homo sapiens) (UniProt P21554); test: Inverse agonist activity at human CB1 receptor expressed in CHO cell membranes assessed as decrease in cellular response at 0.001 to 10 uM after 90 mins by [35S]-GTPgammaS binding based liquid scintillation spectrometric method relative to control; format: functional; set-up: scale not given: the % may be the effect or the level left; settings: Cell membrane, dose 0.001-10 µM
Procedure, shortened: (§2)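 Compound alone, 1 nM to 10 µM (from 10.00 mM DMSO stocks; 0.1% DMSO per tube), incubated 90 min at 30 °C with hCB1-CHO membranes (50.0 µg protein/tube). Buffer: 50 mM Tris, 10 mM MgCl2, 100 mM NaCl, 0.2 mM EDTA, 1 mM DTT, pH 7.4, with [35S]GTPγS 0.1 nM and GDP 30 µM. Read by filtration and scintillation counting. Response expressed as % change from vehicle basal stimulation. Six independent experiments, each in duplicate.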

[4] = molecular target: Cannabinoid receptor 2 (Homo sapiens) (UniProt P34972); test: Positive allosteric modulation of human CB2 receptor expressed in CHO cell membranes assessed as increase in binding [3H]CP55940 to the receptor at 0.001 to 10 uM after 60 mins by liquid scintillation spectrometric method; settings: Cell membrane, dose 0.001-10 µM
Cannabinoid receptor 2 (Homo sapiens), sequence (P34972 whole entry): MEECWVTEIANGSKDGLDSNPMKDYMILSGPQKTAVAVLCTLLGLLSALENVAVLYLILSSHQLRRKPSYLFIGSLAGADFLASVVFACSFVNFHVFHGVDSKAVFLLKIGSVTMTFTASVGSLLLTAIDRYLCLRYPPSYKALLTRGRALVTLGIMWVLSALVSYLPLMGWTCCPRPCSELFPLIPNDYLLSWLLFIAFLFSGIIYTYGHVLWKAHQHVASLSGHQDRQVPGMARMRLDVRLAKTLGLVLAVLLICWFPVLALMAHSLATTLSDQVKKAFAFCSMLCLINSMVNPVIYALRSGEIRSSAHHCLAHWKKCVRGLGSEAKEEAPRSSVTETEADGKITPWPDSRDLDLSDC
Procedure, shortened: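 Human CB2 stably expressed in CHO cells; membranes at 50.0 µg protein/tube with [3H]CP55940 0.700 nM and compound 1 nM to 10 µM (0.1% DMSO). Incubated 60 min at 37 °C, then filtered under vacuum with ice-cold Tris buffer and scintillation counted. Six independent experiments, each in duplicate.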

[5] = molecular target: Cannabinoid receptor 1 (Homo sapiens) (UniProt P21554); test: Negative allosteric modulation of human CB1 receptor expressed in CHO cell membranes assessed as decrease in CP55940-induced agonist activity at 1 uM after 90 mins by [35S]-GTPgammaS binding based liquid scintillation spectrometric method relative to control; format: functional; set-up: scale not given: the % may be the effect or the level left; settings: Cell membrane
Procedure, shortened: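 Test compound held fixed at 1 µM (from 10.00 mM DMSO stock) against CP55940 0.1 nM to 1 µM. Incubated with hCB1-CHO membranes (50.0 µg protein/tube, 0.1% DMSO) for 90 min at 30 °C, with [35S]GTPγS 0.1 nM and GDP 30 µM in Tris/MgCl2/NaCl/EDTA/DTT buffer, pH 7.4. Bound label filtered and counted. Data taken as % change over vehicle basal; mean of six experiments in duplicate.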

[6] = molecular target: Cannabinoid receptor 1 (Homo sapiens) (UniProt P21554); test: Negative allosteric modulation of human CB1 receptor expressed in CHO cell membranes assessed as decrease in CP55940-induced agonist activity at 100 nM after 90 mins by [35S]-GTPgammaS binding based liquid scintillation spectrometric method; format: functional; settings: Cell membrane, filed as negative allosteric modulator
[7] = molecular target: Cannabinoid receptor 1 (Homo sapiens) (UniProt P21554); test: Inverse agonist activity at human CB1 receptor expressed in CHO cell membranes assessed as decrease in cellular response up to 1 uM after 90 mins by [35S]-GTPgammaS binding based liquid scintillation spectrometric method; format: functional; settings: Cell membrane, dose microM <=1, time 90.0 min; procedure, shortened: as §2
[8] = molecular target: Cannabinoid receptor 1 (Homo sapiens) (UniProt P21554); test: Inverse agonist activity at human CB1 receptor expressed in CHO cell membranes assessed as decrease in cellular response >1 uM after 90 mins by [35S]-GTPgammaS binding based liquid scintillation spectrometric method; format: functional; set-up: scale not given: the % may be the effect or the level left; settings: Cell membrane, dose microM >1, time 90.0 min; procedure, shortened: as §2
[9] = molecular target: Cannabinoid receptor 1 (Homo sapiens) (UniProt P21554); test: Inverse agonist activity at human CB1 receptor expressed in CHO cell membranes assessed as decrease in cellular response up to 10 uM after 90 mins by [35S]-GTPgammaS binding based liquid scintillation spectrometric method; format: functional; settings: Cell membrane, dose microM <=10, time 90.0 min; procedure, shortened: as §2
[10] = molecular target: Cannabinoid receptor 2 (Homo sapiens) (UniProt P34972); test: Binding affinity to human CB2 receptor expressed in CHO cell membranes assessed as displacement of [3H]CP55940 from the receptor > 1 uM after 60 mins by liquid scintillation spectrometric method; settings: Cell membrane, dose microM >1, time 60.0 min
[11] = molecular target: Cannabinoid receptor 1 (Homo sapiens) (UniProt P21554); test: Positive allosteric modulation of human CB1 receptor expressed in CHO cell membranes assessed as increase in binding [3H]CP55940 to the receptor at 1 uM after 60 mins by liquid scintillation spectrometric method relative to control; settings: Cell membrane; procedure, shortened: as §1
[12] = molecular target: Cannabinoid receptor 1 (Homo sapiens) (UniProt P21554); test: Positive allosteric modulation of human CB1 receptor expressed in CHO cell membranes assessed as increase in binding [3H]CP55940 to the receptor at 10 uM after 60 mins by liquid scintillation spectrometric method relative to control; settings: Cell membrane; procedure, shortened: as §1

SMILES	Activity [1] [%]	Activity [2]	Activity [5]	also measured
O=C(Nc1ccc(F)cc1)Nc1cccc(-c2cccc(N3CCCC3)c2)c1	70	Dose-dependent effect		Activity ([3]; filed as inverse agonist): 45%
O=C(Nc1ccc(Cl)cc1)Nc1cccc(Nc2ccc(F)cc2)c1	90	Dose-dependent effect	30%	Activity [4]: inactive; Activity [6]: Active; Activity [7]: inactive; Activity [8]: 35%
O=C(Nc1ccc(Cl)cc1)Nc1cccc(Nc2ccccc2)c1	90	Dose-dependent effect		Activity [3]: 30%
O=C(Nc1ccc(Cl)cc1)Nc1cccc(Nc2cccc(N3CCCCC3)n2)n1	50	Dose-dependent effect	inactive	Activity [9]: inactive
O=C(Nc1ccc(Cl)cc1)Nc1cccc(-c2cccc(N3CCCCC3)c2)c1			30%	Displacement [10]: Active; Activity [11]: 40%; Activity [7]: inactive; Activity [8]: 30%
O=C(CCc1ccc(Cl)cc1)Nc1cccc(-c2cccc(N3CCCC3)c2)c1				Activity [12]: inactive
O=C(Nc1ccc(Cl)cc1)Nc1cccc(Nc2ccccn2)c1	170	Dose-dependent effect		Activity [3]: 30%
O=C(Nc1ccc(Cl)cc1)Nc1cccc(Nc2cccc(N3CCCC3)n2)n1	60	Dose-dependent effect	inactive	Activity [9]: inactive
